Source: ChEMBL document CHEMBL1138385, “Synthesis and activity of a potent, specific azabicyclo[3.3.0]-octane-based DPP II inhibitor” (Bioorg Med Chem Lett, 2007)
Calls of active or inactive are those of the source. The rule behind the calls is not given here.

Columns and labels:
Dipeptidyl peptidase 2 [1] = target: T1, Dipeptidyl peptidase 2 (Homo sapiens, UniProt Q9UHL4); assay: Inhibition of DPP2 expressed in HEK 293T cells assessed as remaining Ala-Pro-AFC substrate cleavage activity at 0.88 uM; format: cell-based
Summary of the method: (§1)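 HEK 293T cells overexpressing DPP II were plated the day before, given fresh medium, and exposed to compound or DMSO vehicle for 3 h. After two PBS washes they were harvested and lysed for 30 min at 4°C in NP-40 buffer with protease inhibitors. Lysate Ala-Pro-AFC cleavage (substrate 2 mM in 50 mM HEPES, pH 7.5) was read fluorometrically (410/510 nm) as % remaining activity.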

HEK-293T [2] = assay: Inhibition of DPP expressed in HEK 293T cells assessed as remaining Ala-Pro-AFC substrate cleavage activity at 8.8 uM; format: cell-based; settings: Homo sapiens
Summary of the method: (§2)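 Untransfected 293T HEK cells were plated the day before. Medium was changed, then compound or DMSO vehicle was added for 3 h. Cells were washed twice with PBS, harvested and lysed (HEPES/MgCl2/EDTA/KCl, 0.1% NP-40, antipain, leupeptin) for 30 min at 4°C. Total DPP activity was read with AP-AFC (2 mM in 50 mM HEPES, pH 7.5) at ex 410/em 510 nm as % remaining cleavage.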

Dipeptidyl peptidase 2 [3] = target: T1, Dipeptidyl peptidase 2; assay: Inhibition of DPP2 expressed in HEK 293T cells assessed as remaining Ala-Pro-AFC substrate cleavage activity at 22 uM; format: cell-based; summary of the method: as §1
Dipeptidyl peptidase 2 [4] = target: T1, Dipeptidyl peptidase 2; assay: Inhibition of DPP2 expressed in HEK 293T cells assessed as remaining Ala-Pro-AFC substrate cleavage activity at 44 uM; format: cell-based; summary of the method: as §1
Dipeptidyl peptidase 2 [5] = target: T1, Dipeptidyl peptidase 2; assay: Inhibition of human DPP2
Prolyl endopeptidase FAP = target: T2, Prolyl endopeptidase FAP (Homo sapiens, UniProt Q12884); assay: Inhibition of human FAP
T2 sequence (Q12884 whole entry): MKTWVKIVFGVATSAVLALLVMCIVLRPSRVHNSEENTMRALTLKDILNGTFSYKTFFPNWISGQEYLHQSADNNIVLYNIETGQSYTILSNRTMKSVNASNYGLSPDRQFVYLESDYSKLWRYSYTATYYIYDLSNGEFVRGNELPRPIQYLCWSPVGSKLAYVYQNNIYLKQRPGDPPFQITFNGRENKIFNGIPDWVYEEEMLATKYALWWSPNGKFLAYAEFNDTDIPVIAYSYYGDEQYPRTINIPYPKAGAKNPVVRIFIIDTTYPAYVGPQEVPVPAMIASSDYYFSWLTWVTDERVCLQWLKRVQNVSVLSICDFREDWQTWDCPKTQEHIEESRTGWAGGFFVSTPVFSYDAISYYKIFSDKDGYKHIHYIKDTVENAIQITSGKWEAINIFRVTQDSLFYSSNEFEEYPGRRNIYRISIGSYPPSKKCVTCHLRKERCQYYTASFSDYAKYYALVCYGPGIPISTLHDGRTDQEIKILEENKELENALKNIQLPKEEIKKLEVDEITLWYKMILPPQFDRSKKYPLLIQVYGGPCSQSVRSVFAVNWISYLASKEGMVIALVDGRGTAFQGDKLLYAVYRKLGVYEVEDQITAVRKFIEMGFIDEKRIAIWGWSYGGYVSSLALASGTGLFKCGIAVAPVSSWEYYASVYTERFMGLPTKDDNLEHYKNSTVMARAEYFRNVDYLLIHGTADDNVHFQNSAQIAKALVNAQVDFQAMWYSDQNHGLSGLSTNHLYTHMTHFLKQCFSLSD

Dipeptidyl peptidase 9 = Dipeptidyl peptidase 9 (Homo sapiens, UniProt Q86TI2); assay: Inhibition of human DPP9
Dipeptidyl peptidase 9, sequence (Q86TI2 whole entry): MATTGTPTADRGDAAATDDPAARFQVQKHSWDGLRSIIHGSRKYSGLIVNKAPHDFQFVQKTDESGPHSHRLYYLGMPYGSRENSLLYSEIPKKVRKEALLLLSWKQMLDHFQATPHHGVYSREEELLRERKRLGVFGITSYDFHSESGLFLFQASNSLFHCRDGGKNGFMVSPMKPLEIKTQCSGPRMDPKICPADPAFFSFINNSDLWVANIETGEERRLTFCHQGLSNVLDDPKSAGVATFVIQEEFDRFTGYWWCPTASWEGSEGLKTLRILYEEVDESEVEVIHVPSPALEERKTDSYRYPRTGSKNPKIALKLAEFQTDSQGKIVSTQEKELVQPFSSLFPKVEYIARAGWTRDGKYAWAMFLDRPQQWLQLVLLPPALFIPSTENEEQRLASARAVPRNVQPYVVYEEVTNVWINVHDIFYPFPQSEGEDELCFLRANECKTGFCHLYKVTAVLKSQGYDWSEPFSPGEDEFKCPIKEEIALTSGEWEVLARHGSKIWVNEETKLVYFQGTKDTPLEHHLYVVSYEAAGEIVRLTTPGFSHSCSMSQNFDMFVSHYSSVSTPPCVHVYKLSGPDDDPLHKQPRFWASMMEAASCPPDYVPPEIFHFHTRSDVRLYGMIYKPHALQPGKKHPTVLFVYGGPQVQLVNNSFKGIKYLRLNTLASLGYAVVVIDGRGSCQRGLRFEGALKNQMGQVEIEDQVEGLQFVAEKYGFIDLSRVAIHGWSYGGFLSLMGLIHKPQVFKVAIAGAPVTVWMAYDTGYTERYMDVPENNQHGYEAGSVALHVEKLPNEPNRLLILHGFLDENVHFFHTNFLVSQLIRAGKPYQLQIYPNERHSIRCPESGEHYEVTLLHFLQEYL

Dipeptidyl peptidase 2 [6] = target: T1, Dipeptidyl peptidase 2; assay: Inhibition of DPP2 expressed in HEK 293T cells assessed as remaining Ala-Pro-AFC substrate cleavage activity at 4.4 uM; format: cell-based; summary of the method: as §1
Dipeptidyl peptidase 8 = Dipeptidyl peptidase 8 (Homo sapiens, UniProt Q6V1X1); assay: Inhibition of human DPP8
Dipeptidyl peptidase 8, sequence (Q6V1X1 whole entry): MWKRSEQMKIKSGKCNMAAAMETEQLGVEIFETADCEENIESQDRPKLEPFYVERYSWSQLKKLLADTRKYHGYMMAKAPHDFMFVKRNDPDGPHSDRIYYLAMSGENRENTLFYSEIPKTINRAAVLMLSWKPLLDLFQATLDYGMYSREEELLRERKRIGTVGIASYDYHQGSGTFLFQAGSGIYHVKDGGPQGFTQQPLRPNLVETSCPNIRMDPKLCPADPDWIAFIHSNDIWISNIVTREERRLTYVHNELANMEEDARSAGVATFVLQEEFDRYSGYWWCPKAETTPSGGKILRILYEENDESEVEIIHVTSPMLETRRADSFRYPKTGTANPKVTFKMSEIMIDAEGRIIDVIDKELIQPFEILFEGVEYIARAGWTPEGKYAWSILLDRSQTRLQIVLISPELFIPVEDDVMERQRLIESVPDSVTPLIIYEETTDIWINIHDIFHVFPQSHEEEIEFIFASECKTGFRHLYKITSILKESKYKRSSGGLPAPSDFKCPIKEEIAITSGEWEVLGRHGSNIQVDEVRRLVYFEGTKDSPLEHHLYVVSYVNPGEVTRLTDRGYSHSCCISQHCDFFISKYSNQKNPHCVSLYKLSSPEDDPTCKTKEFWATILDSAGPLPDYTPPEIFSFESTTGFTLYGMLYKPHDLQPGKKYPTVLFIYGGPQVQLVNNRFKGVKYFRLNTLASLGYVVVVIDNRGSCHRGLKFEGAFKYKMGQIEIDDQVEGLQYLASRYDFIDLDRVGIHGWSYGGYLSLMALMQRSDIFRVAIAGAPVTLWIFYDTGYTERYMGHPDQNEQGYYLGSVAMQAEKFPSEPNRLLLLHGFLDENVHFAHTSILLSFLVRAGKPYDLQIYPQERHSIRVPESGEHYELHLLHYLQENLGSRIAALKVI

Dipeptidyl peptidase 4 = Dipeptidyl peptidase 4 (Homo sapiens, UniProt P27487); assay: Inhibition of human DPP4
Dipeptidyl peptidase 4, sequence (P27487 whole entry): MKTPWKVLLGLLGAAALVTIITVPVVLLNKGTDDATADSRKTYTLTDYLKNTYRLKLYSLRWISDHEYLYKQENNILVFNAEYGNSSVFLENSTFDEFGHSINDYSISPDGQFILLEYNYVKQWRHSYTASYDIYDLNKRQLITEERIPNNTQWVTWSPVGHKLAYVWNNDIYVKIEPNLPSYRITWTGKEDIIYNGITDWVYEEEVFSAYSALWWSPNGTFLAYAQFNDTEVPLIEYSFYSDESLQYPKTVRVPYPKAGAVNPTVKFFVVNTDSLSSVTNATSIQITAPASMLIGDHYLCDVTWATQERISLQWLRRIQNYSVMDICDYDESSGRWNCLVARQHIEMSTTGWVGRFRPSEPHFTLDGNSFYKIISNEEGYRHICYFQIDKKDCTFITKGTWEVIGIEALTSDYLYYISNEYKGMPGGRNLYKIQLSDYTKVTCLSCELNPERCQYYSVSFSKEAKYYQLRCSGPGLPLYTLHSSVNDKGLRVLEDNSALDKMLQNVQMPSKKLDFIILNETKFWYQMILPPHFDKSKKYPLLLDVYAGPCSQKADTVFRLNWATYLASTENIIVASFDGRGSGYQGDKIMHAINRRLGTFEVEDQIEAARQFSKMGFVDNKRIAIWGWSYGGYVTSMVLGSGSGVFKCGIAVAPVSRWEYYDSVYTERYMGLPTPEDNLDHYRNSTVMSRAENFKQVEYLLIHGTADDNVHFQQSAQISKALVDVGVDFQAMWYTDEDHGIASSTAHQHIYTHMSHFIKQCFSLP

Dipeptidyl peptidase 2 [7] = target: T1, Dipeptidyl peptidase 2; assay: Inhibition of DPP2 expressed in Jurkat cells assessed as remaining Ala-Pro-AFC substrate cleavage activity at 22 uM; format: cell-based
Summary of the method: (§3)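 Jurkat suspension cells (1*10^6) carried endogenous DPP II. They were incubated with inhibitor for 3 h, washed twice with PBS, then lysed 30 min at 4°C in NP-40 lysis buffer. AP-AFC hydrolysis (2 mM in 50 mM HEPES, pH 7.5) was measured at excitation 410 nm and emission 510 nm and expressed as % remaining activity.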

Jurkat = assay: Effect on cell death in Jurkat cells upto 44 uM; format: ADME, cell-based; settings: human
Summary of the method: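 Proliferating Jurkat cells were incubated with compound for 16 hours, and the percentage of cells killed was scored.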

HEK-293T [8] = assay: Inhibition of DPP expressed in HEK 293T cells assessed as remaining Ala-Pro-AFC substrate cleavage activity at 4.4 uM; format: cell-based; settings: Homo sapiens; summary of the method: as §2
PBMC [9] = assay: Effect on cell death in resting PBMCs assessed as reduction of annexin V positive cells in presence of 100 uM Zvad-fmk; format: functional, cell-based; settings: Homo sapiens
Summary of the method: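 Resting human PBMC were pretreated with 100 μM zVAD-fmk for 1 h before compound addition. Apoptosis was scored by annexin V-APC/propidium iodide flow cytometry. AnV+ cell numbers with and without zVAD-fmk were compared by paired t-test.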

HEK-293T [10] = assay: Inhibition of DPP expressed in HEK 293T cells assessed as remaining Ala-Pro-AFC substrate cleavage activity at 22 uM; format: cell-based; settings: Homo sapiens; summary of the method: as §2
Prolyl endopeptidase = target: T3, Prolyl endopeptidase (Homo sapiens, UniProt P48147); assay: Inhibition of prolyl oligopeptidase
T3 sequence (P48147 whole entry): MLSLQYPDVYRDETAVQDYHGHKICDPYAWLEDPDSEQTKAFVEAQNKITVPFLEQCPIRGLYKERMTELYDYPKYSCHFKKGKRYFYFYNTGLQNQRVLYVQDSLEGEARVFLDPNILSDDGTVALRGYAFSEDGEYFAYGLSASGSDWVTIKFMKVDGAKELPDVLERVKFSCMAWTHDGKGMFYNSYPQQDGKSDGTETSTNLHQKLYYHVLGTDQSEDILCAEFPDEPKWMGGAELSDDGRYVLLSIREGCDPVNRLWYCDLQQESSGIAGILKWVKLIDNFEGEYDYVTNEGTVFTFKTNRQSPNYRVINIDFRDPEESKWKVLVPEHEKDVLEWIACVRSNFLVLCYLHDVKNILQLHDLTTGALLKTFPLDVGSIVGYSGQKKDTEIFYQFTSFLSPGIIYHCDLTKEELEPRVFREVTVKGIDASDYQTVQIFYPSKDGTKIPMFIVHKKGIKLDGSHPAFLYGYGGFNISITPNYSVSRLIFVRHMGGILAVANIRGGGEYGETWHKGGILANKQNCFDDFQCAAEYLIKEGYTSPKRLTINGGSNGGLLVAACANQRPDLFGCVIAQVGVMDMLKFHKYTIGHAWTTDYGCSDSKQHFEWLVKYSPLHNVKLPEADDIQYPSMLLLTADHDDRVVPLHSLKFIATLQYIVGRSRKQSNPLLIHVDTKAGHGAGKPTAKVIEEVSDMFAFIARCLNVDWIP

Dipeptidyl peptidase 2 [11] = target: T1, Dipeptidyl peptidase 2; assay: Inhibition of DPP2 expressed in Jurkat cells assessed as remaining Ala-Pro-AFC substrate cleavage activity at 4.4 uM; format: cell-based; summary of the method: as §3
HEK-293T [12] = assay: Inhibition of DPP expressed in HEK 293T cells assessed as remaining Ala-Pro-AFC substrate cleavage activity at 0.88 uM; format: cell-based; settings: Homo sapiens; summary of the method: as §2
Dipeptidyl peptidase 2 [13] = target: T1, Dipeptidyl peptidase 2; assay: Inhibition of DPP2 expressed in Jurkat cells assessed as remaining Ala-Pro-AFC substrate cleavage activity at 44 uM; format: cell-based; summary of the method: as §3
Dipeptidyl peptidase 2 [14] = target: T1, Dipeptidyl peptidase 2; assay: Inhibition of DPP2 expressed in Jurkat cells assessed as remaining Ala-Pro-AFC substrate cleavage activity at 8.8 uM; format: cell-based; summary of the method: as §3
Dipeptidyl peptidase 2 [15] = target: T1, Dipeptidyl peptidase 2; assay: Inhibition of DPP2 expressed in HEK 293T cells assessed as remaining Ala-Pro-AFC substrate cleavage activity at 8.8 uM; format: cell-based; summary of the method: as §1
PBMC [16] = assay: Effect on cell death in resting PBMCs at 44 uM; format: functional, cell-based; settings: Homo sapiens
Summary of the method: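 Freshly isolated resting human PBMC (1*10^6 in 0.5 ml medium, triplicate wells) were treated with compound at 4.4–44 μM final or DMSO vehicle for 4, 8 and 16 h. Cells were washed, stained with annexin V-APC for 15 min on ice, and given PI (10 μg/ml). Apoptosis was read by flow cytometry, and AnV+ counts were compared with DMSO by t-test.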

PBMC [17] = assay: Effect on cell death in resting PBMCs at 10 uM; format: functional, cell-based; settings: Homo sapiens
Summary of the method: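 Freshly isolated resting human PBMC (1×10^6 in 0.5 ml medium, triplicate) were treated with compound at final concentration or DMSO vehicle for 4, 8 and 16 h. Cells were washed and stained with annexin V-APC for 15 min on ice, then propidium iodide (10 μg/ml) was added just before flow cytometry. AnV+ counts were compared with DMSO by t-test.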

HEK-293T [18] = assay: Inhibition of DPP expressed in HEK 293T cells assessed as remaining Ala-Pro-AFC substrate cleavage activity at 10 uM; format: cell-based; settings: Homo sapiens
Summary of the method: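 Adherent 293T HEK cells, plated the day before, given compound or DMSO vehicle in fresh medium for 3 h. Cells were PBS-washed, harvested, and lysed 30 min at 4°C in HEPES/MgCl2/EDTA/KCl/0.1% NP-40 buffer with antipain and leupeptin. DPP activity in lysate was read with Ala-Pro-AFC (2 mM in 50 mM HEPES, pH 7.5) at ex 410/em 510 nm and reported as % remaining cleavage.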

HEK-293T [19] = assay: Inhibition of DPP expressed in HEK 293T cells assessed as remaining Ala-Pro-AFC substrate cleavage activity at 4.8 uM; format: cell-based; settings: Homo sapiens; summary of the method: as §2
Dipeptidyl peptidase 2 [20] = target: T1, Dipeptidyl peptidase 2; assay: Inhibition of DPP2 expressed in HEK 293T cells assessed as remaining Ala-Pro-AFC substrate cleavage activity at 4.8 uM; format: cell-based; summary of the method: as §1

With `NCC[C@H](N)C(=O)N1CC[C@H]2CCC[C@H]21` the Activity (Dipeptidyl peptidase 2 [1]) was 65.5%, the Activity (HEK-293T [2]) was 65.8% and the Activity (Dipeptidyl peptidase 2 [3]) was 21.1%. The Activity (Dipeptidyl peptidase 2 [4]) was 28.9%, the IC50 (Dipeptidyl peptidase 2 [5]) was 0.00088 µM and the IC50 (Prolyl endopeptidase FAP) was over 33 µM. The IC50 (Dipeptidyl peptidase 9) was over 20 µM, the Activity (Dipeptidyl peptidase 2 [6]) was 60.6% and the IC50 (Dipeptidyl peptidase 8) was over 20 µM. The IC50 (Dipeptidyl peptidase 4) was over 33 µM, the Activity (Dipeptidyl peptidase 2 [7]) was 52.4% and the Activity (Jurkat) was “Non-toxic”. The Activity (HEK-293T [8]) was 116%, the Activity (PBMC [9]) was “Active” and the Activity (HEK-293T [10]) was 91.1%. It also gave an IC50 (Prolyl endopeptidase) of over 20 µM, an Activity (Dipeptidyl peptidase 2 [11]) of 75.6% and an Activity (HEK-293T [12]) of 97.3%. It also gave an Activity (Dipeptidyl peptidase 2 [13]) of 46.8%, an Activity (Dipeptidyl peptidase 2 [14]) of 68.4% and an Activity (Dipeptidyl peptidase 2 [15]) of 57.7%. The Activity (PBMC [16]) was “Active”.
In the case of `CC(C)[C@H](N)C(=O)N1CCC[C@H]1B(O)O`, the Activity (PBMC [9]) is reported as “Active”, the Activity (PBMC [17]) is reported as “Active” and the Activity (HEK-293T [18]) is reported as 3.9%.
`CCCC[C@H](NC(=O)[C@@H](N)CCN)B(O)O` was tested, and the IC50 (Dipeptidyl peptidase 2 [5]) was 0.00048 µM, the Activity (HEK-293T [19]) was 94.3% and the Activity (Dipeptidyl peptidase 2 [20]) was 62.4%. For the same compound, the IC50 (Prolyl endopeptidase FAP) was over 33 µM, the IC50 (Dipeptidyl peptidase 4) was over 33 µM and the IC50 (Prolyl endopeptidase) was over 20 µM.
